This is an account of results in ChEMBL document CHEMBL1914446, “Pharmacophore identification, virtual screening and biological evaluation of prenylated flavonoids derivatives as PKB/Akt1 inhibitors” (Eur J Med Chem, 2011).

Activity calls are given as the source filed them. The rule behind the calls is not given here.

The target in assay [1] is T1, RAC-alpha serine/threonine-protein kinase (Homo sapiens, UniProt P31749). The assay is described as follows: Inhibition of GST-tagged PKB/Akt1 incubated for 5 mins before eNOS substrate and ATP addition measured after 30 mins by kinase assay.
T1 sequence (P31749 whole entry): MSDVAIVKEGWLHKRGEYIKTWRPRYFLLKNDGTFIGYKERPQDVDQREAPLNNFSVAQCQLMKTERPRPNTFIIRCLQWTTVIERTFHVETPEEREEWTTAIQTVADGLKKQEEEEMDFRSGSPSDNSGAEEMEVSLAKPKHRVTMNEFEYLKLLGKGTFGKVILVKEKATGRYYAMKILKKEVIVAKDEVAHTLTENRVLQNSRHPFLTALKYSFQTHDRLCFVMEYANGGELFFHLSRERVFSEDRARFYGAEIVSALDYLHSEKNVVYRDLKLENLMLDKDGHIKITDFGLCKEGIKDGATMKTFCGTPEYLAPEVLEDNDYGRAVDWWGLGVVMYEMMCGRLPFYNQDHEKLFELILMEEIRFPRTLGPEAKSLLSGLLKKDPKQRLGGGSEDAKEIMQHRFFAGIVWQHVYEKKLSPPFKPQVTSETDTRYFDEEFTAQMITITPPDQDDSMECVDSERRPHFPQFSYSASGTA
For assay [2], the target named is T1, RAC-alpha serine/threonine-protein kinase. The assay is described as follows: Inhibition of GST-tagged PKB/Akt1 incubated for 5 mins before eNOS substrate and ATP addition at > 50 uM measured after 30 mins by kinase assay. The procedure, abridged: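 HTScan PKB/Akt1 kit: active recombinant GST-Akt1 (4 ng) in kinase buffer (Tris-HCl pH 7.5, MgCl2, β-glycerophosphate, Na3VO4, DTT) preincubated with compound or DMSO vehicle 5 min at room temperature. ATP/substrate cocktail with eNOS substrate added. Reaction stopped with 50 mM EDTA (pH 8.0); activity read per kit instructions. H-89 as positive control.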

Assay [3] relates to HL-60. The assay is described as follows: Antiproliferative activity against human HL60 after 72 hrs by MTT assay. The assay is classed as functional, cell-based. Particulars: HL-60, 72 h. The essentials:
(§1)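 MTT read-out: cells seeded at 4000 per well, attached overnight, exposed to compound over 1.0–100.0 µM for 72 h. MTT solution (5.0 mg/ml) added for a further 4 h at 37 °C, formazan dissolved in DMSO, absorbance at 570 nm. Triplicate wells in three independent experiments; IC50 from dose–effect analysis.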
For orientation: Tetrazolium assays rely on reduction of a dye to a coloured formazan, in cell work by metabolically active cells.

In assay [4] the test system is OVCAR-8. The assay is described as follows: Down regulation of PKB/Akt phosphorylation at Ser-473 in human OVCAR8 cells at 20 uM by Western blot analysis. The format is functional, cell-based. The essentials:
(§2)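 OVCAR-8 cells treated, harvested, washed in ice-cold PBS and lysed in immunoprecipitation buffer with NaF, β-glycerophosphate, detergents and PMSF. Debris pelleted at 13,000 rpm for 30 min at 4 °C; protein measured by Bradford. Immunoblots probed for phospho-Akt Ser-473, phospho- and total GSK3, with GAPDH.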
A general note: A western blot detects proteins with antibodies after separation by electrophoresis.

The subject of assay [5] is OVCAR-8. Description: Inhibition of PKB/Akt in human OVCAR8 cells assessed as decrease of GSK3-beta phosphorylation at 20 uM after Western blot analysis. The format is cell-based. The essentials:
as §2

The test system of assay [6] is OVCAR-8. The assay is described as follows: Antiproliferative activity against human OVCAR8 after 72 hrs by MTT assay. Particulars: OVCAR-8, 72 h. The format is functional, cell-based. The essentials:
as §1

Assay [7] concerns PC-3. The assay is described as follows: Antiproliferative activity against human PC3 after 72 hrs by MTT assay. The format is functional, cell-based. The note with it: PC-3, 72 h. The procedure, abridged:
as §1

The subject of assay [8] is OVCAR-8. Description: Decrease in GSK3-beta protein level in human OVCAR8 cells at 20 uM by Western blot analysis. The format is functional, cell-based. The procedure, abridged: as §2
For assay [9], the system named is OVCAR-8. Description: Induction of apoptosis in human OVCAR8 cells assessed as apoptotic cells at 20 uM after 72 hrs by Annexin V-FITC/propidium iodide staining-based FACS analysis. The format is functional. The essentials: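 OVCAR-8 cells (5 × 10^4 cells/ml) cultured in flasks and treated with vehicle or compound. After treatment, cells harvested and washed twice in ice-cold PBS, then stained with Annexin V-FITC/propidium iodide and analysed by flow cytometry.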

What is called IC50 is the midpoint of a concentration-inhibition curve. For `CC(C)=CCc1cc2c(=O)cc(-c3ccc(O)cc3O)oc2cc1O`, in [1], the IC50 result was “Not Active”.

For `O=c1cc(CSc2nnc(O)n2C2Cc3ccccc3C2)c2ccc(O)cc2o1`, the IC50 result in [1] is “Not Active”.

What is called inhibition is how much of the control response was suppressed. Turning to `CC(=O)Nc1cccc(-n2nnc(SCC(=O)NCc3cccs3)n2)c1`, the IC50 in [1] (read-out: IC50) is > 50 µM. Besides, in assay [2], the inhibition amounted to 19.6%.

For the compound `CC(C)=CCc1c(O)cc(O)c(C(=O)/C=C/c2ccc(O)cc2)c1O` [DEMETHYLXANTHOHUMOL], the IC50 in assay [1] (read-out: IC50) was 144 µM.

With `Cc1ccc(S(=O)(=O)OC[C@H]2O[C@@H](n3cnc4c(=O)[nH]c(NC(=O)C(C)C)nc43)C[C@H]2O)cc1`, the IC50 entry in assay [1] is listed as “Not Active”.

With `CC(C)=CCc1c(O)cc2oc(-c3ccc(O)c(O)c3)cc(=O)c2c1O`, the IC50 in assay [3] turned out to be 2.5 µM; in assay [1] (read-out: IC50), 5.4 µM; in assay [6], 23.8 µM; in [7] it was 14.6 µM. Besides, the outcome in assay [4] was Active. Besides, the inhibition result in assay [5] is “Active”. Moreover, in assay [8], the result was inactive. The Activity in assay [9] is given as 40.19%.

On to `CC(C)=CCc1c(O)cc2oc(-c3ccc(O)cc3O)cc(=O)c2c1O`, for which the IC50 in assay [1] (read-out: IC50) was 54.5 µM.

For the compound `CC(C)=CCc1c(O)cc(O)c2c(=O)cc(-c3ccc(O)c(O)c3)oc12`, the IC50 in assay [3] worked out at 3.31 µM; in [1] (read-out: IC50), 3.9 µM; in [6], 16.6 µM; in [7], 18.6 µM. The outcome in [4] was Active. For the same compound, the inhibition result in [5] is “Active”. In addition, in [8], the result was inactive. Further, in assay [9], the Activity is recorded as 49.11%.

Take `CC(C)=CCc1cc(C(=O)/C=C/c2cccc(O)c2)c(O)cc1O`: the IC50 in assay [1] (read-out: IC50) was determined as 85.9 µM.
